The target of assay [1] is T1, BtProRS2 (Bacillus thuringiensis, UniProt Q6HNZ7).
T1 sequence (Q6HNZ7 1-476): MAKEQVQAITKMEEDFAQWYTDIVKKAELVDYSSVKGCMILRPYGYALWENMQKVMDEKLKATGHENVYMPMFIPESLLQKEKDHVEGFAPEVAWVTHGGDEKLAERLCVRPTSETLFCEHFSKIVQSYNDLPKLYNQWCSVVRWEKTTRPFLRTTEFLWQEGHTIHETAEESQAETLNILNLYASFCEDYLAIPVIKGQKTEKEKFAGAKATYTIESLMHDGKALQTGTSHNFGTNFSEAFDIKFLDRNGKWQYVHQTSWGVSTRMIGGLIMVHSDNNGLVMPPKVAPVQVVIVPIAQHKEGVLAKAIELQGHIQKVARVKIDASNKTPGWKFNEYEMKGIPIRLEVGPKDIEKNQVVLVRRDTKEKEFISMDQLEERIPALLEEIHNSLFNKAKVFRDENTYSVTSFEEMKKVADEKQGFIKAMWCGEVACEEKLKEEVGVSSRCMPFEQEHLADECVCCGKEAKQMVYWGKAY
Description: Aminoacylation after pretreatment of the enzyme with H2O2, DTT, urea or GnHCl. The class given is biochemical. The method, boiled down: (§1)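 Purified His6-tagged enzymes were expressed in E. coli BL21-CodonPlus(DE3) and purified by Ni-NTA. Enzymes at 1000 nM were pretreated 10 min at 20°C with H2O2 (0–32 mM), DTT (0–80 mM), urea (0–3200 mM) or GnHCl (0–3200 mM). They were then diluted to 100 nM final in buffer with 4 mM ATP, 10 μM transcribed tRNA^Pro and 21.13 μM [3H]-proline, run 10 min at 30°C, with TCA filter counting; three independent experiments.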

Assay [2] has as its target T2, BtProRS1 (Bacillus thuringiensis, UniProt Q6HEZ6).
T2 sequence (Q6HEZ6 1-566): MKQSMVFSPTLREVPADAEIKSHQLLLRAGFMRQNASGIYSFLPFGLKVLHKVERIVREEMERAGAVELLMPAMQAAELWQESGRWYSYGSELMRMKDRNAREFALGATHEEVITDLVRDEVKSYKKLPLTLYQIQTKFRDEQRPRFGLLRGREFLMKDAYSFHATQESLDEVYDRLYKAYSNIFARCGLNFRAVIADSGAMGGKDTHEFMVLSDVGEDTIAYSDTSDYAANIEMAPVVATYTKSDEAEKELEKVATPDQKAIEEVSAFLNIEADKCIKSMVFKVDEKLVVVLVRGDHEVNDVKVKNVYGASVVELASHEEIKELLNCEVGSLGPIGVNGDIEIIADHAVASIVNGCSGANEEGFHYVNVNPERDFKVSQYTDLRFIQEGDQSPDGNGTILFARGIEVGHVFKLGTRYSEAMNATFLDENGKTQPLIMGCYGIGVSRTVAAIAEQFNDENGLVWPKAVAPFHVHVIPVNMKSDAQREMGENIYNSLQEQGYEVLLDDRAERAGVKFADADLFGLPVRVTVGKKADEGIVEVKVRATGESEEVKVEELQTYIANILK
Described as above. The class given is biochemical. The method, boiled down: as §1

The next assay deals with P. falciparum ProRS. Conditions: cited from earlier work.
In assay [3] the target is T1, BtProRS2. Description: HF inhibition assay. Format: biochemical. The method, boiled down:
(§2)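 Purified His6-tagged enzyme (100 nM final) was mixed with test compound (0.1 nM–10 μM) in 50 μl aminoacylation buffer. Incubation was 10 min at 30°C, with TCA-filter scintillation counting. Relative activity is rate with inhibitor over rate without, and curves were fitted per enzyme.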

Assay [4] concerns the target T2, BtProRS1. The assay can be described thus: HF inhibition assay. The class given is biochemical. Summed up:
as §2

Assay [5] deals with total cellular extracts of B. thuringiensis. Description: HF inhibition assay with total cellular extracts. The class given is biochemical, Bacillus thuringiensis. Conditions: 3 μg of total cellular extracts in 50-μl aminoacylation buffer, 30°C, 10 min. Summed up:
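B. thuringiensis ATCC 13367 was grown 24 h at 30°C in LB with shaking, PBS-washed, glass-bead lysed on ice in HEPES pH 7.2 buffer with protease inhibitors, and cleared. Extract (3 μg) was incubated with test compound (0.1 nM–10 μM) 10 min at 30°C; [3H]-proline charging of tRNA^Pro was filter-counted. Relative activity curves were fitted using the individual-enzyme curves to give the ProRS1 activity proportion.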

The test system of the next assay is T. gondii ProRS. Conditions: cited from earlier work.
The subject of assay [6] is P-type ProRS (such as Pseudomonas aeruginosa ProRS). To be noted: cited from earlier work.

As a reminder, the IC50 is the concentration that inhibits the measured activity by half. `O[C@@H](CS)[C@@H](O)CS` (racemic) [DTT, Dithiothreitol]: the IC50 at BtProRS2 [1] was above 80000 µM; at BtProRS1 [2] it was 27000 µM.
As for `O=C(CC1NCCCC1O)Cn1cnc2cc(Br)c(Cl)cc2c1=O` (stereo not drawn) [HF, halofuginone], the IC50 in the assay with P. falciparum ProRS is 0.009 µM; on BtProRS2 [3] it was 0.17 µM; against BtProRS1 [4], 0.68 µM; in assay [5] it was around 0.4 µM; in the assay on T. gondii ProRS, 0.00541 µM. Further, the “IC50 for BtProRS2 lower than that for BtProRS1” value on BtProRS2 [3] (ratio of IC50 BtProRS1 to BtProRS2) is recorded as 4 fold. In addition, in assay [6], the “less effective against a P-type ProRS than against E-type ProRS” value was around 100 fold.

These data come from PMC11229370 (Nucleic Acids Research, 2024).
